In PubChem BioAssay AID2340 (Sanford-Burnham Center for Chemical Genomics, 2010):
Activity calls are given as the source filed them.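 Rule for the calls: active = potency EC50 below 10 µM in the dose response test; inactive = the rest.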

target: G-protein coupled receptor 35 (Homo sapiens) (UniProt Q9HC97); test: GPR35 agonist activity of analogs, SAR follow-up, selectivity assay, imaging, U2OS, beta-arrestin-GFP, powder samples (AID 2340); conditions: U2OS GPR35 beta-arrestin-GFP translocation imaging
Sequence (Q9HC97 whole entry, looked up): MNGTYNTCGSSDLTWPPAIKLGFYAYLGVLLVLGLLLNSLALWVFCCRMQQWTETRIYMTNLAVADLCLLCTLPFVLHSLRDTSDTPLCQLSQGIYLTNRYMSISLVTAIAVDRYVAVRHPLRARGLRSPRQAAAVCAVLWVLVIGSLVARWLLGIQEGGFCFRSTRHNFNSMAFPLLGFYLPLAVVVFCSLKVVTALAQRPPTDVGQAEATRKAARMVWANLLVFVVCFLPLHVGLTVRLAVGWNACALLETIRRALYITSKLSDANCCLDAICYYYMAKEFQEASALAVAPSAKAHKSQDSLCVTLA
Procedure, shortened: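 Assay system: human U2OS cells stably co-expressing GPR35 and beta-arrestin-GFP / Doses: Ten-point series, 62 nM to 32 µM, duplicates / Times: compound exposure 45 min at 37 °C / Measured by: imaging of fixed, DAPI-stained arrestin-GFP cells / Replication: each dose tested in duplicate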

EC50, inactive:
COc1ccc(S(=O)(=O)N2CCOCC2)cc1NC(=O)c1cc2c(s1)CCCC2 > 32 µM
C=CCN(CC=C)S(=O)(=O)c1ccc(NC(=S)NC(=O)c2ccc(-c3ccccc3)cc2)cc1 > 32 µM
COc1ccc2cc(C)c3nnc(SCC(=O)Nc4nc(-c5ccc(F)cc5)cs4)n3c2c1 > 32 µM
CC(Sc1nc2cc(Cl)ccc2s1)C(=O)Nc1cccc(S(=O)(=O)N2CCOCC2)c1 (stereo unspecified) > 32 µM
Cc1cccc(N2CCN(C(=O)c3cc(S(=O)(=O)N(C)C)ccc3N3CCCC3)CC2)c1C > 32 µM
CC(C)NS(=O)(=O)c1ccc(NC(=S)NC(=O)c2ccc(-c3ccccc3)cc2)cc1 > 32 µM
COc1ccc(-c2csc(NC(=O)CSc3nnc4c(C)cc5ccccc5n34)n2)cc1 > 32 µM
CCCN(CCC)Cc1c(C(=O)NN=C/C(C)=C\c2ccccc2)nnn1-c1nonc1N > 32 µM
CN(C)S(=O)(=O)c1ccc(N2CCCC2)c(C(=O)N2CCN(c3ccc([N+](=O)[O-])cc3)CC2)c1 > 32 µM
COc1ccc2c(c1)cc(C)c1nnc(SCC(=O)N(C)c3nc(-c4ccccc4)cs3)n12 > 32 µM
Cc1occc1C(=O)Nc1ccc(OCc2ccccc2)cc1 > 32 µM
C/C(C=NNC(=O)c1nnn(-c2nonc2N)c1CN1CCC(C)CC1)=C/c1ccccc1 > 32 µM
CCCN(CCC)Cc1c(C(=O)NN=Cc2c[nH]c3ccccc23)nnn1-c1nonc1N > 32 µM
COc1cc2c(cc1NC(=O)C(C)Sc1ccc(NC(C)=O)cc1)oc1ccccc12 (stereo unspecified) > 32 µM
O=C(CSc1nc2ccccc2s1)N1c2ccccc2Sc2ccc(C(F)(F)F)cc21 > 32 µM
CC(C)=CC(=O)Nc1ccc(OCc2ccccc2)cc1 > 32 µM
COc1ccccc1/C=C/C(=O)NC(=S)Nc1ccc(S(=O)(=O)N(C)c2ccccc2)cc1 > 32 µM
O=C(CSc1nc2ccccc2s1)N1c2ccccc2Sc2ccc(Cl)cc21 > 32 µM
COc1cc2c(cc1NC(=O)CSc1ccccc1)oc1ccccc12 > 32 µM
CCCN(CCC)Cc1c(C(=O)NN=C/C(C)=C\c2ccco2)nnn1-c1nonc1N > 32 µM
CC(C)Oc1ccc(S(=O)(=O)N2CCOCC2)cc1NC(=O)c1ccc(N2CCCC2=O)cc1 > 32 µM
